Assay results: ChEMBL document CHEMBL3098013, “Novel pyrazole integrated 1,3,4-oxadiazoles: synthesis, characterization and antimicrobial evaluation” (2014)
Converted amounts (≈) assume the structure as drawn.

What was measured:
Type in all cases: functional
Fusarium verticillioides [1] = experiment: Antimicrobial activity against Fusarium moniliforme MTCC 156 after 48 hrs by microdilution method; settings: MTCC 156, 48 h
Summary of the method: (§1)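 The minimal inhibitory concentration was determined by dilution, alongside minimal bactericidal concentration for bacterial strains and minimal fungicidal concentration for fungal strains. Tests were run in six replicates, and the value is the mean of at least three determinations.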

Aspergillus flavus [2] = experiment: Antimicrobial activity against Aspergillus flavus MTCC 873 at 50 ug/ml after 48 hrs by disc diffusion method; settings: MTCC 873, 48 h, read-out: DIZ
Summary of the method: (§2)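 Agar diffusion read-out is the diameter of the inhibition zone in mm. Each test was run in six replicates and reported as mean ± standard deviation, taken from at least three determinations.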

Fusarium oxysporum [3] = experiment: Antimicrobial activity against Fusarium oxysporum MTCC 284 at 50 ug/ml after 48 hrs by disc diffusion method; settings: MTCC 284, 48 h, read-out: DIZ; summary of the method: as §2
Escherichia coli [4] = experiment: Antimicrobial activity against Escherichia coli MTCC 724 at 100 ug/ml after 24 hrs by disc diffusion method; settings: MTCC 724, 24 h, read-out: DIZ; summary of the method: as §2
Bacillus cereus [5] = experiment: Antimicrobial activity against Bacillus cereus MTCC 8372 at 100 ug/ml after 24 hrs by disc diffusion method; settings: MTCC 8372, 24 h, read-out: DIZ; summary of the method: as §2
Fusarium verticillioides [6] = experiment: Antimicrobial activity against Fusarium moniliforme MTCC 156 at 100 ug/ml after 48 hrs by disc diffusion method; settings: MTCC 156, 48 h, read-out: DIZ; summary of the method: as §2
Fusarium oxysporum [7] = experiment: Antimicrobial activity against Fusarium oxysporum MTCC 284 at 100 ug/ml after 48 hrs by disc diffusion method; settings: MTCC 284, 48 h, read-out: DIZ; summary of the method: as §2
Aspergillus flavus [8] = experiment: Antimicrobial activity against Aspergillus flavus MTCC 873 after 48 hrs by microdilution method; settings: MTCC 873, 48 h; summary of the method: as §1
Aspergillus flavus [9] = experiment: Antimicrobial activity against Aspergillus flavus MTCC 873 at 100 ug/ml after 48 hrs by disc diffusion method; settings: MTCC 873, 48 h, read-out: DIZ; summary of the method: as §2
Fusarium verticillioides [10] = experiment: Antimicrobial activity against Fusarium moniliforme MTCC 156 at 50 ug/ml after 48 hrs by disc diffusion method; settings: MTCC 156, 48 h, read-out: DIZ; summary of the method: as §2
Aspergillus niger [11] = experiment: Antimicrobial activity against Aspergillus niger MTCC 281 after 48 hrs by microdilution method; settings: MTCC 281, 48 h; summary of the method: as §1
Bacillus cereus [12] = experiment: Antimicrobial activity against Bacillus cereus MTCC 8372 after 24 hrs by microdilution method; settings: MTCC 8372, 24 h; summary of the method: as §1
Aspergillus niger [13] = experiment: Antimicrobial activity against Aspergillus niger MTCC 281 at 100 ug/ml after 48 hrs by disc diffusion method; settings: MTCC 281, 48 h, read-out: DIZ; summary of the method: as §2
Aspergillus niger [14] = experiment: Antimicrobial activity against Aspergillus niger MTCC 281 at 50 ug/ml after 48 hrs by disc diffusion method; settings: MTCC 281, 48 h, read-out: DIZ; summary of the method: as §2
Fusarium oxysporum [15] = experiment: Antimicrobial activity against Fusarium oxysporum MTCC 284 after 48 hrs by microdilution method; settings: MTCC 284, 48 h; summary of the method: as §1
Klebsiella pneumoniae [16] = experiment: Antimicrobial activity against Klebsiella pneumoniae MTCC 3384 after 24 hrs by microdilution method; settings: MTCC 3384, 24 h; summary of the method: as §1
Escherichia coli [17] = experiment: Antimicrobial activity against Escherichia coli MTCC 724 at 50 ug/ml after 24 hrs by disc diffusion method; settings: MTCC 724, 24 h, read-out: DIZ; summary of the method: as §2
Staphylococcus aureus [18] = experiment: Antimicrobial activity against Staphylococcus aureus MTCC 96 at 50 ug/ml after 24 hrs by disc diffusion method; settings: MTCC 96, 24 h, read-out: DIZ; summary of the method: as §2
Escherichia coli [19] = experiment: Antimicrobial activity against Escherichia coli MTCC 724 after 24 hrs by microdilution method; settings: MTCC 724, 24 h; summary of the method: as §1
Staphylococcus aureus [20] = experiment: Antimicrobial activity against Staphylococcus aureus MTCC 96 at 100 ug/ml after 24 hrs by disc diffusion method; settings: MTCC 96, 24 h, read-out: DIZ; summary of the method: as §2
Bacillus cereus [21] = experiment: Antimicrobial activity against Bacillus cereus MTCC 8372 at 50 ug/ml after 24 hrs by disc diffusion method; settings: MTCC 8372, 24 h, read-out: DIZ; summary of the method: as §2
Klebsiella pneumoniae [22] = experiment: Antimicrobial activity against Klebsiella pneumoniae MTCC 3384 at 100 ug/ml after 24 hrs by disc diffusion method; settings: MTCC 3384, 24 h, read-out: DIZ; summary of the method: as §2
Klebsiella pneumoniae [23] = experiment: Antimicrobial activity against Klebsiella pneumoniae MTCC 3384 at 50 ug/ml after 24 hrs by disc diffusion method; settings: MTCC 3384, 24 h, read-out: DIZ; summary of the method: as §2
Staphylococcus aureus [24] = experiment: Antimicrobial activity against Staphylococcus aureus MTCC 96 after 24 hrs by microdilution method; settings: MTCC 96, 24 h; summary of the method: as §1

Compound | MFC (Fusarium verticillioides [1]) | MIC (Fusarium verticillioides [1]) | zone of inhibition at 50 µg/mL (Aspergillus flavus [2]) | zone of inhibition at 50 µg/mL (Fusarium oxysporum [3]) | zone of inhibition at 100 µg/mL (Escherichia coli [4]) | zone of inhibition at 100 µg/mL (Bacillus cereus [5]) | zone of inhibition at 100 µg/mL (Fusarium verticillioides [6]) | zone of inhibition at 100 µg/mL (Fusarium oxysporum [7]) | MFC (Aspergillus flavus [8]) | MIC (Aspergillus flavus [8]) | zone of inhibition at 100 µg/mL (Aspergillus flavus [9]) | zone of inhibition at 50 µg/mL (Fusarium verticillioides [10]) | MFC (Aspergillus niger [11]) | MIC (Aspergillus niger [11]) | MBC (Bacillus cereus [12]) | MIC (Bacillus cereus [12]) | zone of inhibition at 100 µg/mL (Aspergillus niger [13]) | zone of inhibition at 50 µg/mL (Aspergillus niger [14]) | MFC (Fusarium oxysporum [15]) | MIC (Fusarium oxysporum [15]) | further results
COc1cc(-c2nnc(-c3c(-c4ccccc4)nn(-c4ccccc4)c3C)o2)cc(OC)c1OC | 300 µg/mL (≈ 640 µM) | 55 µg/mL (≈ 117 µM) | 4 mm | 8 mm | 32 mm | 13 mm | 10 mm | 10 mm | 275 µg/mL (≈ 587 µM) | 45 µg/mL (≈ 96 µM) | 13 mm | 7 mm | 275 µg/mL (≈ 587 µM) | 40 µg/mL (≈ 85.4 µM) | 230 µg/mL (≈ 491 µM) | 35 µg/mL (≈ 74.7 µM) | 12 mm | 5 mm | 275 µg/mL (≈ 587 µM) | 40 µg/mL (≈ 85.4 µM) | MBC (Klebsiella pneumoniae [16]): 160 µg/mL (≈ 342 µM); MIC (Klebsiella pneumoniae [16]): 20 µg/mL (≈ 42.7 µM); zone of inhibition at 50 µg/mL (Escherichia coli [17]): 20 mm; zone of inhibition at 50 µg/mL (Staphylococcus aureus [18]): 5 mm; MBC (Escherichia coli [19]): 150 µg/mL (≈ 320 µM); MIC (Escherichia coli [19]): 20 µg/mL (≈ 42.7 µM); zone of inhibition at 100 µg/mL (Staphylococcus aureus [20]): 12 mm; zone of inhibition at 50 µg/mL (Bacillus cereus [21]): 4 mm; zone of inhibition at 100 µg/mL (Klebsiella pneumoniae [22]): 20 mm; zone of inhibition at 50 µg/mL (Klebsiella pneumoniae [23]): 10 mm; MBC (Staphylococcus aureus [24]): 250 µg/mL (≈ 534 µM); MIC (Staphylococcus aureus [24]): 40 µg/mL (≈ 85.4 µM)
COc1ccc(-c2nnc(-c3c(-c4ccccc4)nn(-c4ccccc4)c3C)o2)cc1 | 290 µg/mL (≈ 710 µM) | 50 µg/mL (≈ 122 µM) | 8 mm | 8 mm | 12 mm | 12 mm | 11 mm | 12 mm | 270 µg/mL (≈ 661 µM) | 45 µg/mL (≈ 110 µM) | 14 mm | 9 mm | 275 µg/mL (≈ 673 µM) | 45 µg/mL (≈ 110 µM) | 220 µg/mL (≈ 539 µM) | 35 µg/mL (≈ 85.7 µM) | 12 mm | 6 mm | 280 µg/mL (≈ 685 µM) | 50 µg/mL (≈ 122 µM) | MBC (Klebsiella pneumoniae [16]): 240 µg/mL (≈ 588 µM); MIC (Klebsiella pneumoniae [16]): 45 µg/mL (≈ 110 µM); zone of inhibition at 50 µg/mL (Escherichia coli [17]): 8 mm; zone of inhibition at 50 µg/mL (Staphylococcus aureus [18]): 6 mm; MBC (Escherichia coli [19]): 235 µg/mL (≈ 575 µM); MIC (Escherichia coli [19]): 45 µg/mL (≈ 110 µM); zone of inhibition at 100 µg/mL (Staphylococcus aureus [20]): 12 mm; zone of inhibition at 50 µg/mL (Bacillus cereus [21]): 5 mm; zone of inhibition at 100 µg/mL (Klebsiella pneumoniae [22]): 11 mm; zone of inhibition at 50 µg/mL (Klebsiella pneumoniae [23]): 9 mm; MBC (Staphylococcus aureus [24]): 225 µg/mL (≈ 551 µM); MIC (Staphylococcus aureus [24]): 35 µg/mL (≈ 85.7 µM)
